What was measured:
[1] = (§1) Drug level in Balb/c mouse treated with 2-{[4-({(Furan-2-ylmethyl)[(5-methylthiophen-2-yl)-methyl]amino}methyl)phenyl]carbonyl}-1,2,3,4-tetrahydroisoquinolin-7-yl Sulfamate assessed as metabolite formation at 30 mg/kg, sc administered as single dose using MC/EtOH formulation by LC-MS/MS analysis; assay type: ADME, organism-based; conditions: in vivo
Procedure, shortened: (§2)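 Phenol metabolite EO-29 measured by LC-MS/MS in plasma of female Balb/c mice fasted 8 h, then given a single 30 mg/kg dose of the sulfamate in MC:EtOH (92:8), 0.1 mL, SC or by gavage. Sampled at 1, 3, 7, 12 and 24 h by cardiac puncture (2–3 mice/group).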

[2] = as §1, with “po” for “sc”, “administered via gavage” for “administered”; assay type: ADME, organism-based; conditions: in vivo; procedure, shortened: as §2
Mus musculus [3] = assay: Osteogenic activity in ovariectomized-induced C57BL/6 mouse model of osteoporosis assessed as recovery of tibia weight at 5 ug/kg, sc treated for 70 days relative to control; assay type: functional
Procedure, shortened: (§3)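 Female C57BL/6 mice (63–70 days) ovariectomized under isoflurane; sham controls kept. 8/group, dosed SC in 0.1 mL MC:EtOH (92:8) for 70 days. Tibias excised and weighed (mg/g body weight). Calcium measured by ICP-MS after calcination at 600 °C for 6 h and HNO3 microwave digestion; expressed as mg/g tibia.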

Mus musculus [4] = assay: Osteogenic activity in ovariectomized-induced C57BL/6 mouse model of osteoporosis assessed as recovery of tibia calcium content at 5 ug/kg, sc treated for 70 days by Triple Quad ICP-MS analysis relative to control; assay type: functional; procedure, shortened: as §3
Mus musculus [5] = assay: Ex vivo inhibition of STS in ovariectomized Balb/c mouse liver homogenates assessed as reduction in transformation of [3H]-E1S into [3H]-E1 at 5 mg/kg, sc administered once daily starting from day 2 to day 10 using MC/EtOH formulation and E1S addition on day 5 to 10 measured on day 11 by liquid scintillation counting method relative to control; assay type: functional
Procedure, shortened: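 Livers collected on day 11 from the OVX Balb/c uterotrophic protocol and homogenized in cold pH 7.4 phosphate buffer with protease inhibitors. 2000 g supernatant, 100 or 500 µg protein, incubated with [3H]-E1S/E1S (final 1 µM) in PBS for 2 h at 37 °C. Xylene extraction, then scintillation counting of both phases. Result given as % E1 formed. Triplicate.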

Mus musculus [6] = assay: In vivo inhibition of STS in ovariectomized Balb/c mouse assessed as reduction in E1S-stimulated uterus weight at 5 mg/kg, sc administered once daily starting from day 2 to day 10 using MC/EtOH formulation and E1S addition on day 5 to 10 measured on day 11 relative to control; assay type: functional
Procedure, shortened: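 Female Balb/c mice (15–20 g) ovariectomized under isoflurane, 5/group. Inhibitor given SC in 0.1 mL MC:EtOH (92:8) on days 2–10. E1S (2 µg/mouse, BID) or E1 (0.06 µg/mouse, ID) given SC on days 5–10. Vehicle controls included. Uterus dissected and weighed on day 11. Means ± SEM.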

Mus musculus [7] = assay: Estrogenic activity in ovariectomized-induced C57BL/6 mouse model of osteoporosis assessed as stimulation of uterus weight at 1 mg/kg, sc administered 6 days per week for 70 days measured post last dose by necropsy analysis; assay type: ADME, organism-based; conditions: in vivo
[8] = Hepatotoxicity in ovariectomized-induced C57BL/6 mouse model of osteoporosis assessed as effect on liver weight at 1 mg/kg, sc administered 6 days per week for 70 days measured post last dose by necropsy analysis; assay type: toxicity, organism-based; conditions: in vivo
Mus musculus [9] = assay: Osteogenic activity in ovariectomized-induced C57BL/6 mouse model of osteoporosis assessed as recovery of tibia calcium content at 1 mg/kg, sc administered 6 days per week for 70 days by Triple Quad ICP-MS analysis relative to control; assay type: functional; procedure, shortened: as §3
[10] = Toxicity in ovariectomized-induced C57BL/6 mouse model of osteoporosis assessed as effect on body weight at 1 mg/kg, sc administered 6 days per week for 70 days measured post last dose; assay type: organism-based; conditions: in vivo
Procedure, shortened: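 Female C57BL/6 mice, 63-70 days old, ovariectomized under isoflurane (sham-operated controls), randomized by weight into groups of 8. Treated SC in 0.1 mL MC:EtOH (92:8) over 70 days; sham and OVX controls received vehicle alone. Mice weighed at the end of the protocol before necropsy.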

Mus musculus [11] = assay: Osteogenic activity in ovariectomized-induced C57BL/6 mouse model of osteoporosis assessed as recovery of tibia weight at 1 mg/kg, sc administered 6 days per week for 70 days relative to control; assay type: functional; procedure, shortened: as §3

Question: What does the source list for `Cc1ccc(CN(Cc2ccc(C(=O)N3CCc4ccc(O)cc4C3)cc2)Cc2ccco2)s1`?
Answer: Drug metabolism [1]: Metabolite_Detected; Drug metabolism [2]: Metabolite_Detected

Question: For `C[C@]12CC[C@@H]3c4ccc(O)cc4CC[C@H]3[C@@H]1CC[C@@H]2O` [ESTRADIOL], which Activity (Mus musculus [3]) is on record?
Answer: 100%

Question: What about the Activity (Mus musculus [4]) of the same compound?
Answer: 100%

Question: With `COc1cc2c(cc1OS(N)(=O)=O)CC[C@@H]1[C@@H]2CC[C@@]2(C)[C@H]1CC[C@@]2(O)Cc1ccccc1` as the compound, how does the inhibition in vivo at 5 mg/kg (Mus musculus [5]) read?
Answer: 100%

Question: And the inhibition in vivo at 5 mg/kg (Mus musculus [6])?
Answer: 71%

Question: For `O=C(c1ccc(OCCN2CCCCC2)cc1)c1c(-c2ccc(O)cc2)sc2cc(O)ccc12` [RALOXIFENE], which Activity (Mus musculus [7]) is on record?
Answer: Toxic

Question: And the Activity [8]?
Answer: Non-Toxic

Question: And the Activity (Mus musculus [9])?
Answer: 100%

Question: And the Activity [10]?
Answer: Non-Toxic

Question: And the Activity (Mus musculus [11])?
Answer: 100%

Reference: ChEMBL document CHEMBL4396876, “Antisulfatase, Osteogenic, and Anticancer Activities of Steroid Sulfatase Inhibitor EO-33 in Mice” (J Med Chem, 2019)
